Laboratory results as given in PMC9958447 (Heliyon, 2023).
“Also recorded” adds a separate entry of the source.

Columns and labels:
[1] = system: zc4h2 KO zebrafish larvae; experiment: Heartbeat / cardiotoxicity in zc4h2 KO zebrafish larvae; assay type: in vivo, zebrafish (Danio rerio); settings: for cardiotoxicity: zebrafish larvae, judged from heartbeat
[2] = system: PTZ-induced larvae of zebrafish; experiment: Behavioural assessment in PTZ-induced epilepsy zebrafish larvae; assay type: in vivo, zebrafish (Danio rerio)
[3] = system: wild-type (WT) zebrafish embryos; experiment: Toxicity profiling of embryo zebrafish; assay type: in vivo, zebrafish (Danio rerio)
Method in brief: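 Wild-type embryos were exposed from 5 hpf to the test compound at 0, 4.29, 8.58, 12.86, 17.15 and 21.44 μM, serially diluted from a 1 mM DMSO stock. Triplicates had 10 embryos each (n = 30). Mortality was scored daily, with LC50 at 72 hpf. Spontaneous coils were counted for 1 min at 24 hpf after 5 min habituation. Percent hatched was scored at 72 hpf. Data are mean ± SEM, analysed by one-way ANOVA with Tukey.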

[4] = cited from earlier work
zebrafish larvae = settings: cited from earlier work
[5] = 2.5 mM PTZ, 5 dpf larvae, 8.58 μM compound 8 or 100 μM VPA, 1 h
[6] = 2.5 mM PTZ, 5 dpf larvae, 8.58 μM compound 8 or 100 μM VPA, 1 h, vs PTZ group
[7] = 2.5 mM PTZ alone vs control, 5 dpf larvae

Compound: O=C(/C=C/c1cc(F)cc(F)c1)c1ccc[nH]1 [Compound 8, (E)-3-(3,5-difluorophenyl)-1-(1H-pyrrol-2-yl)prop-2-en-1-one]
- heartbeat (heartbeats/min) ([1]; 5 dpf larvae, 2 h incubation, vs control groups): no significant difference
- cardiotoxicity [1]: no cardiotoxic effects
- cardiotoxicity ([1]; listed as compound 8): no cardiotoxic effect; also recorded: no potential cardiotoxicity
- distance spent in the inner area (thigmotaxis) [2, 5]: significantly increased
- total duration of freezing [2, 5]: increased
- average velocity (average speed travelled) [2, 6]: significant decrease
- number of freezing count [2, 6]: significant reduction
- total velocity (total speed travelled) [2, 6]: significant decrease
- convulsive behaviour ([2]; PTZ-induced larvae): effective in reducing
- mortality at the beginning of the observation period ([3]; 21.44 μM, 24 hpf): lethal
- spontaneous tail coiling (STC) ([3]; >12.86 μM, 24 hpf): no tail movement
- optimal safe concentration ([3]; chosen from all toxicological parameters): 8.58 µM
- cumulative mortality rate ([3]; exposure of 12.86 μM or more, 24–72 hpf): > 80%
- mortality compared to the control group ([3]; exposure up to 8.58 μM): no significant difference
- spontaneous tail coiling (STC) compared to control ([3]; from 8.58 μM, 24 hpf): significant decrease
- hatching rate ([3]; from 12.86 μM, 72 hpf): decreased significantly

Compound: O=c1onc(-c2cccs2)n1Cc1ccc(F)cc1Cl [GM90432, 4-(2-chloro-4-fluorobenzyl)-3-(2-thienyl)-1,2,4-oxadiazol-5(4H)-one]
- blood-brain barrier passage [4]: effectively cross the blood-brain barrier

Compound: C1CCc2nnnn2CC1 [PTZ, pentylenetetrazol]
- distance and speed of zebrafish [2, 7]: significantly increased
- total number of freezes [2, 7]: significantly increased

Compound: CCCC(CCC)C(=O)O [VPA, sodium valproate]
- distance spent in the inner area (thigmotaxis) [2, 5]: significantly increased
- total duration of freezing [2, 5]: without significant changes
- average velocity (average speed travelled) [2, 6]: significant decrease
- distance travelled (total and average) [2, 6]: significant decrease
- number of freezing count [2, 6]: significantly reduced
- total velocity (total speed travelled) [2, 6]: significant decrease

Compound: CN1C(=O)CN=C(c2ccccc2)c2cc(Cl)ccc21 [diazepam]
- percentage of distance spent in the inner area (zebrafish larvae): significantly increased
